From ChEMBL document CHEMBL1155878, “Substituted 6-phenyl-2-naphthols. Potent and selective nonsteroidal inhibitors of 17beta-hydroxysteroid dehydrogenase type 1 (17beta-HSD1): design, synthesis, biological evaluation, and pharmacokinetics” (J Med Chem, 2008)
Blank lines part the entries; values can stand above or below the compound they belong to. Calls of active or inactive are those of the source. No cut-off for these calls is given here.

Tests used:
[1] = biological target: T1, 17-beta-hydroxysteroid dehydrogenase type 1 (Homo sapiens, UniProt P14061); assay: Inhibition of human placental 17beta-HSD1 assessed as conversion of [3H]estrone to [3H]17beta-estradiol
T1 sequence (P14061 whole entry): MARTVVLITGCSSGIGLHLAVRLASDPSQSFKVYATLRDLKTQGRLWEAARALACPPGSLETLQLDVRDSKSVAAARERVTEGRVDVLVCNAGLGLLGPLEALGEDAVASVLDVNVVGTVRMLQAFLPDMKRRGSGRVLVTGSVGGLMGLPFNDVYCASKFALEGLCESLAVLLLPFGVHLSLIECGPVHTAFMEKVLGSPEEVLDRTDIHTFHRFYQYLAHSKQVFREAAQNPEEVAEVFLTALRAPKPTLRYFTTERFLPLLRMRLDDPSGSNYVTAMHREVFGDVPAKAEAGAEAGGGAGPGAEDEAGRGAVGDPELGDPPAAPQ

[2] = biological target: T2, 17-beta-hydroxysteroid dehydrogenase type 2 (Homo sapiens, UniProt P37059); assay: Inhibition of human placental 17beta-HSD2 assessed as conversion of [3H]17beta-estradiol to [3H]estrone
T2 sequence (P37059 whole entry): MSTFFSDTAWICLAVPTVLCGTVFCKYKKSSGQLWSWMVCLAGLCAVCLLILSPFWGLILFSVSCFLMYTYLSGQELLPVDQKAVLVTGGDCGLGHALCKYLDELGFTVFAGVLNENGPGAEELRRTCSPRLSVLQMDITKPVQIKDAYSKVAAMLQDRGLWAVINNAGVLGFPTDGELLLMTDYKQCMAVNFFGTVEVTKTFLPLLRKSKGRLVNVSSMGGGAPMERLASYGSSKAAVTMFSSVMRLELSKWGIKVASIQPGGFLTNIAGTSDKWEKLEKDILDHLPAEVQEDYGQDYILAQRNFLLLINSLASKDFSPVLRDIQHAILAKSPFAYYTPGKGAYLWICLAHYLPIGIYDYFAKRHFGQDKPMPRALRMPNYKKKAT
In short: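 Human placental microsomal fraction incubated with NAD+ (1500 µM), test compound and unlabeled plus [3H]E2 (final 500 nM) for 20 min at 37 °C. The reaction was stopped with HgCl2 and extracted with ether. E1 and E2 were separated by HPLC with radioflow detection. Percent conversion was used to derive inhibition. Values are the mean of three determinations; IC50 was measured for selected compounds.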

[3] = biological target: T3, 17-beta-hydroxysteroid dehydrogenase type 1 (Homo sapiens) (UniProt P14061); assay: Inhibition of human placental 17beta-HSD1 assessed as conversion of [3H]estrone to [3H]17beta-estradiol at 1 uM
T3 sequence (whole entry): T1 sequence (P14061 whole entry)
In short: (§1)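 Cytosolic enzyme from human placenta, purified by ammonium sulfate precipitation, with NADH 500 µM. Incubated at 37 °C in 50 mM phosphate buffer with 20% glycerol and 1 mM EDTA, 1% DMSO final. Started with [3H]E1 (500 nM final) and stopped with HgCl2 after 10 min. Ether extraction, then HPLC with radioflow detection of E1/E2. Result is % inhibition = 100 − % conversion, from ≥3 independent experiments.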

[4] = biological target: T3, 17-beta-hydroxysteroid dehydrogenase type 1 (Homo sapiens); assay: Inhibition of human placental 17beta-HSD1 assessed as conversion of [3H]estrone to [3H]17beta-estradiol at 100 nM; in short: as §1
[5] = biological target: T4, 17-beta-hydroxysteroid dehydrogenase type 2 (Homo sapiens) (UniProt P37059); assay: Inhibition of human recombinant expressed in Sf9 cells 17beta-HSD2 assessed as conversion of [3H]17beta-estradiol to [3H]estrone at 1 uM
T4 sequence (whole entry): T2 sequence (P37059 whole entry)
In short: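 Microsomes from Sf9 cells infected with baculovirus. Incubated with 30 nM [3H]E2 and 1 mM NAD+ in 20 mM KH2PO4, pH 7.4, for 30 min at room temperature, with 1% DMSO. Stopped with 10% trichloroacetic acid. E1/E2 radioactivity used for conversion; inhibition = 100 − % conversion, from two independent experiments.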

T47C = assay: Stimulation of human […] cell proliferation at 0.1 nM after 8 days by MTT assay; assay type: functional, cell-based
[6] = Cmax in Wistar rat at 10 mg/kg, po; assay type: ADME, organism-based; set-up: dose 10 mg/kg, route oral; settings: in vivo
In short: (§2)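 Four adult male Wistar rats per group given 10 mg/kg orally in labrasol/water (1:1), cassette dosing. Rats were jugular-cannulated under ketamine/xylazine and sampled freely moving at 1, 2, 3, 4, 6, 8, 10 and 24 h. Plasma stored at -20 °C and quantified by HPLC-MS/MS (ESI triple quadrupole).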

[7] = Tmax in Wistar rat at 10 mg/kg, po; assay type: ADME, organism-based; set-up: dose 10 mg/kg, route oral; settings: in vivo; in short: as §2
Rattus norvegicus [8] = assay: Tlast in Wistar rat at 10 mg/kg, po; assay type: ADME, organism-based; set-up: dose 10 mg/kg, route oral; settings: in vivo; in short: as §2
[9] = Terminal half life in Wistar rat at 10 mg/kg, po; assay type: ADME, organism-based; set-up: dose 10 mg/kg, route oral; settings: in vivo; in short: as §2
[10] = AUC (0 to tlast) in Wistar rat at 10 mg/kg, po; assay type: ADME, organism-based; set-up: dose 10 mg/kg, route oral; settings: plasma; in short: as §2
Rattus norvegicus [11] = assay: Clast in Wistar rat at 10 mg/kg, po; assay type: ADME, organism-based; set-up: dose 10 mg/kg, route oral; settings: in vivo; in short: as §2
[12] = AUC (0 to infinity) in Wistar rat at 10 mg/kg, po; assay type: ADME, organism-based; set-up: dose 10 mg/kg, route oral, time infinity; settings: plasma; in short: as §2
[13] = Stimulation of human […] cell proliferation at 100 nM after 8 days by MTT assay relative to 17-beta estradiol; assay type: functional

IC50 [1]: 40 nM
IC50 [2]: 639 nM
SMILES: Oc1cccc(-c2ccc3c(Br)c(O)ccc3c2)c1

inhibition [3]: 53%
inhibition [4]: inactive
SMILES: N#Cc1cc(-c2cccc(O)c2)cc2ccc(O)cc12

inhibition [3]: 75%
SMILES: Cc1ccc(S(=O)(=O)c2c(O)ccc3cc(-c4cccc(O)c4)ccc23)cc1

inhibition [3]: 73%
SMILES: Cc1nnc(NC(=O)c2c(O)ccc3cc(-c4cccc(O)c4)ccc23)s1

inhibition [3]: 99%
inhibition [4]: 73%
SMILES: N#Cc1cc(O)cc2ccc(-c3cccc(O)c3)cc12

inhibition [5]: 36%
SMILES: CNC(=O)CCc1c(O)ccc2cc(-c3cccc(O)c3)ccc12

Activity [3]: inactive
Activity [4]: inactive
SMILES: O=C(Nc1ncccn1)c1c(O)ccc2cc(-c3cccc(O)c3)ccc12

Activity [3]: inactive
Activity [4]: inactive
SMILES: O=C(Nc1ccccn1)c1c(O)ccc2cc(-c3cccc(O)c3)ccc12

inhibition [3]: 33%
SMILES: O=S(=O)(c1ccccc1)c1c(O)ccc2cc(-c3cccc(O)c3)ccc12

SMILES: C[C@]12CC[C@@H]3c4ccc(O)cc4CC[C@H]3[C@@H]1CC[C@@H]2O
Activity (T47C): Active

Cmax [6]: 860 ng/mL
Tmax [7]: 4 h
tz (Rattus norvegicus [8]): 24 h
half-life [9]: 6 h
IC50 [1]: 20 nM
AUC(0-t) [10]: 11700 ng·h/mL
Cz (Rattus norvegicus [11]): 115 ng/mL
AUC(0-inf) [12]: 12700 ng·h/mL
SMILES: Oc1cccc(-c2ccc3c(-c4ccccc4)c(O)ccc3c2)c1
Activity [13]: 39%

Cmax [6]: 2230 ng/mL
Tmax [7]: 6 h
tz (Rattus norvegicus [8]): 24 h
half-life [9]: 4 h
AUC(0-t) [10]: 29700 ng·h/mL
Cz (Rattus norvegicus [11]): 159 ng/mL
AUC(0-inf) [12]: 30700 ng·h/mL
SMILES: Oc1cccc(-c2ccc3cc(O)ccc3c2)c1
Activity [13]: 41%
